Test results reported in ChEMBL document CHEMBL1152629, “Discovery and structure-activity relationship analysis of Staphylococcus aureus sortase A inhibitors” (Bioorg Med Chem, 2009).
≈ marks a conversion by molar mass, not a printed value. Calls of active or inactive are those of the source. The rule behind the calls is not given here.

target: not listed separately; test: Inhibition of Bacillus anthracis sortase A by FRET-based enzyme kinetics assay; settings: read-out: Ki(app)
Procedure, shortened: (§1)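 B. anthracis SrtA (1.5–15 µM final) preincubated 1 h at 25 °C with compound (0.08–400 µM final, Me2SO) in 20 mM HEPES, 5 mM CaCl2, pH 7.5. Reaction started with 100 µM Abz-LPETG-Dap(Dnp) substrate. Fluorescence read at ex 335/em 420 nm. IC50 from fit of initial velocities, three independent data sets, Hill equation.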

| Structure (SMILES) | Ki |
| --- | --- |
| CCSc1c(S)cnn(-c2ccccc2)c1=O | 0.3 µM |
| CC1=NN(c2ccccc2)C(=S)/C1=C/Nc1c(Br)cc(Br)cc1Br | 1.7 µM |

tested on: Staphylococcus aureus; test: Antimicrobial activity against Staphylococcus aureus Newman by microtiter broth dilution method; assay type: functional; settings: not given
Procedure, shortened: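 S. aureus Newman overnight culture diluted to OD600 0.01, incubated at 37 °C, diluted to OD600 0.005; compound added at final 0.1–100 µM. OD600 followed during overnight growth at 37 °C in plate reader. Growth percentage relative to no-inhibitor cultures and to 10 µg/mL erythromycin. Triplicate.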

| Structure (SMILES) | Activity | MIC |
| --- | --- | --- |
| CC1=NN(c2ccccc2)C(=S)/C1=C/Nc1ccccn1 | inactive | – |
| CCSc1c(S)cnn(-c2ccccc2)c1=O | inactive | – |
| COc1c(S)cnn(-c2cccc(Cl)c2)c1=O | – | > 1000 µM |
| CCOc1cnn(-c2cccc(C)c2)c(=O)c1S | inactive | – |
| CC1=NN(c2ccccc2)C(=S)/C1=C/Nc1ccc(/N=N/c2ccccc2)cc1 | inactive | – |
| CC1=NN(c2ccccc2)C(=S)/C1=C/Nc1c(Br)cc(Br)cc1Br | inactive | – |
| Cc1ccc(N2C(=O)/C(=C/c3cc([N+](=O)[O-])cc(Br)c3O)SC2=S)c(C)c1 | – | 10 µM (≈ 4.65 µg/mL) |
| CC1=NN(c2ccccc2)C(=S)/C1=C/Nc1ccc(Br)cc1 | inactive | – |
| CC1=NN(c2ccccc2)C(=S)/C1=C/Nc1ccc([N+](=O)[O-])cc1 | – | > 1000 µM |

tested on: not listed separately; test: Inhibition of Staphylococcus aureus sortase A deltaN59 mutant assessed as Dap(Dnp) hydrolysis by FRET assay; settings: not given

| Structure (SMILES) | IC50 |
| --- | --- |
| CCOc1cnn(-c2cccc(F)c2)c(=O)c1S | 5.7 µM |
| CCOc1c(S)cnn(-c2cccc(F)c2)c1=O | 5.5 µM |
| CC1=NN(c2ccccc2)C(=S)/C1=C/Nc1ccccc1O | 22 µM |
| CCN1C(=O)/C(=C/c2ccc(-c3ccccc3[N+](=O)[O-])o2)SC1=S | 104 µM |
| CCOc1cnn(-c2cc(Cl)cc(Cl)c2)c(=O)c1S | 166 µM |
| CCSc1c(O)cnn(-c2ccccc2)c1=O | > 50 µM |
| CC1=NN(c2ccccc2)C(=S)/C1=C/Nc1ccc([N+](=O)[O-])cc1O | 9.6 µM |
| CC1=NN(c2ccccc2)C(=S)/C1=C/Nc1ccccn1 | 0.76 µM |
| O=c1c(Cl)c(Cl)cnn1C1CCCCC1 | > 50 µM |
| CC1=NN(c2ccc(Cl)cc2)C(=O)/C1=C/Nc1ccc([N+](=O)[O-])cc1 | 48 µM |
| Cc1cccc(N2C(=O)/C(=C/c3cc([N+](=O)[O-])cc(Br)c3O)SC2=S)c1 | 15 µM |
| O=C1/C(=C/c2cc([N+](=O)[O-])cc(Br)c2O)SC(=S)N1c1ccc([N+](=O)[O-])cc1 | 12 µM |
| CCOc1cnn(C2CCCCC2)c(=O)c1Cl | > 50 µM |
| CCOc1cnn(-c2ccc([N+](=O)[O-])cc2)c(=O)c1Cl | 219 µM |
| COc1c(Cl)cnn(-c2cccc(Br)c2)c1=O | > 50 µM |
| O=c1c(Cl)c(Cl)cnn1-c1cccc(F)c1 | > 50 µM |
| CCOc1cnn(-c2cccc(F)c2)c(=O)c1Cl | > 50 µM |
| O=c1c(Cl)c(Cl)cnn1-c1ccc([N+](=O)[O-])cc1 | > 50 µM |
| COc1cnn(-c2ccccc2)c(=O)c1S | 9.3 µM |
| CCOc1c(S)cnn(-c2cccc(C)c2)c1=O | 3.3 µM |
| O=c1c(Cl)c(Cl)cnn1-c1cccc(Br)c1 | > 50 µM |
| CCOc1cnn(-c2ccccc2)c(=O)c1Cl | 1 µM |
| COc1c(Cl)cnn(-c2cccc(F)c2)c1=O | > 50 µM |
| COc1c(O)cnn(-c2ccccc2)c1=O | > 50 µM |
| COc1c(Cl)cnn(C2CCCCC2)c1=O | > 50 µM |
| CCOc1c(Cl)cnn(-c2ccc([N+](=O)[O-])cc2)c1=O | > 50 µM |
| CCOc1c(S)cnn(-c2cc(Cl)cc(Cl)c2)c1=O | 301 µM |

| Structure (SMILES) | IC50 |
| --- | --- |
| COc1c(S)cnn(-c2cccc(Cl)c2)c1=O | 4.5 µM |
| Cc1ccc(N2C(=O)/C(=C/c3cc(Br)c(O)c([N+](=O)[O-])c3)SC2=S)c(C)c1 | 35 µM |
| O=C1/C(=C/c2ccc(-c3ccccc3)o2)SC(=S)N1Cc1ccccc1 | 492 µM |
| CC1=NN(c2ccccc2)C(=S)/C1=C/Nc1ccc(C)cc1C | 68 µM |
| CC1=NN(c2ccc(Cl)cc2)C(=O)/C1=C/Nc1ccc([N+](=O)[O-])cc1C | 45 µM |
| Cc1ccc(N2C(=O)/C(=C/c3cccc([N+](=O)[O-])c3)SC2=S)c(C)c1 | 119 µM |
| COc1c(Cl)cnn(-c2cccc(C)c2)c1=O | > 50 µM |
| O=c1c(Cl)c(Cl)cnn1-c1cc(Cl)cc(Cl)c1 | 61 µM |
| CCOc1cnn(-c2cccc(Br)c2)c(=O)c1Cl | > 50 µM |
| CCOc1cnn(-c2cccc(C)c2)c(=O)c1S | 3.1 µM |
| CC1=NN(c2ccccc2)C(=S)/C1=C/Nc1ccc(/N=N/c2ccccc2)cc1 | 9 µM |
| CCOc1c(Cl)cnn(-c2ccccc2)c1=O | > 50 µM |
| CC1=NOC(=O)/C1=N\c1ccc([N+](=O)[O-])cc1 | 17 µM |
| CSc1cnn(-c2ccccc2)c(=O)c1O | > 50 µM |
| CCOc1c(Cl)cnn(-c2cccc(C)c2)c1=O | > 50 µM |
| COc1c(Cl)cnn(-c2ccccc2)c1=O | > 50 µM |
| CCOc1c(S)cnn(-c2ccc([N+](=O)[O-])cc2)c1=O | 30 µM |
| CCOc1c(Cl)cnn(-c2cccc(Br)c2)c1=O | > 50 µM |
| CC1=NN(c2ccccc2)C(=O)/C1=C/Nc1ccc([N+](=O)[O-])cc1 | 56 µM |
| CCOc1c(SS)cnn(-c2ccccc2)c1=O | 1.5 µM |
| COc1c(Cl)cnn(-c2cc(Cl)cc(Cl)c2)c1=O | > 50 µM |
| CC(=O)c1ccc(/N=C2\C(=O)NN=C2C)cc1 | 26 µM |
| O=C1/C(=C/c2cc([N+](=O)[O-])cc(Br)c2O)SC(=S)N1c1cccc(Cl)c1 | 17 µM |
| O=C(/C=C/c1ccc([N+](=O)[O-])cc1)c1ccccc1 | 51 µM |
| CC1=NN(c2ccccc2)C(=S)/C1=C/Nc1cc([N+](=O)[O-])ccc1O | 14 µM |
| O=c1c(Cl)c(Cl)cnn1-c1ccccc1 | > 50 µM |
| CC1=NN(c2ccccc2)C(=S)/C1=C/Nc1ccc(C)c(C)c1 | 52 µM |

| Structure (SMILES) | IC50 |
| --- | --- |
| CCOc1c(Cl)cnn(-c2cccc(F)c2)c1=O | > 50 µM |
| CC1=NN(c2ccccc2)C(=S)/C1=C/Nc1ccc([N+](=O)[O-])cc1Br | 8.9 µM |
| Cc1cccc(-n2ncc(Cl)c(Cl)c2=O)c1 | > 50 µM |
| Cc1ccc(N2C(=O)/C(=C/c3cc([N+](=O)[O-])cc(Br)c3O)SC2=S)c(C)c1 | 3.7 µM |
| CN1C(=O)/C(=C/c2ccc(-c3ccccc3)o2)SC1=S | 405 µM |
| CCOc1cnn(-c2ccccc2)c(=O)c1S | 4.4 µM |
| CC1=NN(c2ccccc2)C(=S)/C1=C/Nc1ccc(Br)cc1 | 39 µM |
| CCOc1c(S)cnn(C2CCCCC2)c1=O | 17.9 µM |
| CCn1ncc(SC)c(O)c1=O | > 50 µM |
| CCCN1C(=O)/C(=C/c2ccc(-c3ccccc3)o2)SC1=S | 186 µM |
| CCOc1c(Cl)cnn(C2CCCCC2)c1=O | > 50 µM |
| CC1=NN(c2ccccc2)C(=S)/C1=C/Nc1ccccc1Cl | 54 µM |
| CC1=NN(c2ccc(C)cc2)C(=O)/C1=C/Nc1ccc([N+](=O)[O-])cc1 | 62 µM |
| C=CCN1C(=O)/C(=C/c2ccc(-c3ccccc3)o2)SC1=S | 199 µM |
| CCOc1cnn(-c2cccc(C)c2)c(=O)c1Cl | > 50 µM |
| CSc1cnn(-c2ccccc2)c(=O)c1Cl | > 50 µM |
| CC1=NN(c2ccccc2)C(=S)/C1=C/Nc1ccc([N+](=O)[O-])cc1[N+](=O)[O-] | 6.8 µM |
| O=c1c(OCc2ccccc2)c(O)cnn1-c1ccccc1 | > 50 µM |
| CC1=NN(c2ccccc2)C(=S)/C1=C/NC1CCCCC1 | 115 µM |
| CCN1C(=O)/C(=C/c2ccc(-c3cccc(Cl)c3)o2)SC1=S | 109 µM |
| CCOc1c(S)cnn(-c2cccc(Br)c2)c1=O | > 50 µM |
| CC1=NN(c2ccccc2)C(=S)/C1=C/Nc1ccc(I)cc1 | 42 µM |
| Cc1ccc(/C=C2\SC(=S)N(c3cccc(Cl)c3)C2=O)cc1[N+](=O)[O-] | > 1000 µM |
| CN1C(=O)/C(=C/c2cc([N+](=O)[O-])cc(Br)c2O)SC1=S | 14 µM |
| CCOc1c(Cl)cnn(-c2cc(Cl)cc(Cl)c2)c1=O | > 50 µM |

tested on: Staphylococcus aureus; settings: not given

| Structure (SMILES) | Activity |
| --- | --- |
| COc1c(S)cnn(-c2cccc(Cl)c2)c1=O | 50% |
| Cc1ccc(N2C(=O)/C(=C/c3cc([N+](=O)[O-])cc(Br)c3O)SC2=S)c(C)c1 | 84% |
| CC1=NN(c2ccccc2)C(=S)/C1=C/Nc1ccc([N+](=O)[O-])cc1 | 58% |

target: not listed separately; test: Inhibition of Bacillus anthracis sortase A by FRET assay; settings: not given; procedure, shortened: as §1

| Structure (SMILES) | IC50 |
| --- | --- |
| CCOc1cnn(-c2cccc(F)c2)c(=O)c1S | 0.9 µM |
| CCOc1cnn(-c2cc(Cl)cc(Cl)c2)c(=O)c1S | 5.2 µM |
| CCSc1c(O)cnn(-c2ccccc2)c1=O | > 50 µM |
| CC1=NN(c2ccccc2)C(=S)/C1=C/Nc1ccccn1 | 1.4 µM |
| O=c1c(Cl)c(Cl)cnn1C1CCCCC1 | 14 µM |
| COc1c(O)cnn(-c2ccccc2)c1=O | > 50 µM |
| CCOc1c(SS)cnn(-c2ccccc2)c1=O | 1.2 µM |
| C=CCN1C(=O)/C(=C/c2ccc(-c3ccccc3)o2)SC1=S | 27 µM |
| O=c1c(OCc2ccccc2)c(O)cnn1-c1ccccc1 | > 50 µM |

tested on: not listed separately; test: Inhibition of Staphylococcus aureus sortase A deltaN59 mutant assessed as Dap(Dnp) hydrolysis by FRET assay based enzyme kinetics assay; settings: read-out: Ki(app)

| Structure (SMILES) | Ki |
| --- | --- |
| CCSc1c(S)cnn(-c2ccccc2)c1=O | 1.4 µM |
| CCOc1c(SSC)cnn(-c2ccccc2)c1=O | 0.4 µM |
| CCOc1c(SSc2ccccn2)cnn(-c2ccccc2)c1=O | 0.03 µM |
| CC1=NN(c2ccccc2)C(=O)/C1=C/Nc1ccc([N+](=O)[O-])cc1 | 0.3 µM |
| CCOc1c(S)cnn(-c2ccccc2)c1=O | 0.2 µM |
